ChEMBL document CHEMBL1124955, “2-substituted-1-naphthols as potent 5-lipoxygenase inhibitors with topical antiinflammatory activity” (J Med Chem, 1990)

What was measured:
[1] = biological target: T1, Polyunsaturated fatty acid 5-lipoxygenase (Rattus norvegicus, UniProt P12527); assay: Ability to inhibit 5-lipoxygenase by using a crude preparation of the cytosolic enzyme from the rat basophilic leukemia (RBL-1) cell line; type: cell-based
T1 sequence (P12527 whole entry): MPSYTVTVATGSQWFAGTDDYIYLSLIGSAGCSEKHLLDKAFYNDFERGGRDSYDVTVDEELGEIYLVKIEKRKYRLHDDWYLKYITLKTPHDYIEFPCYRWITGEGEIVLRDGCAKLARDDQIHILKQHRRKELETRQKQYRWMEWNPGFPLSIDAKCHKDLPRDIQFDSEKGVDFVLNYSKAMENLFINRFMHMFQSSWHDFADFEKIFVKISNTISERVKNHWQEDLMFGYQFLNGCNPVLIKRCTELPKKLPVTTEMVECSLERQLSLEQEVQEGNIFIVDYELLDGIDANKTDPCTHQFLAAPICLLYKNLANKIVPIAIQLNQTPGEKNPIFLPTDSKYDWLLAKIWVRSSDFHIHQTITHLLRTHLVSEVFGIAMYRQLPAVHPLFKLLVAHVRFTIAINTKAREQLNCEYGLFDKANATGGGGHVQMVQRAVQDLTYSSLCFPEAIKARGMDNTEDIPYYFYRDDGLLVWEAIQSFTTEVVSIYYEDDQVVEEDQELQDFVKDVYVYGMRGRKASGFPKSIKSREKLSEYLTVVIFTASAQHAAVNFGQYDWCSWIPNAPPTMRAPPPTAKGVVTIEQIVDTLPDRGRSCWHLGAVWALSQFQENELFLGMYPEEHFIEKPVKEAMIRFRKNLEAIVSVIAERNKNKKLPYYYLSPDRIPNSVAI
Method in brief: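 Crude cytosolic enzyme (supernatant) from RBL-1 cells, amount giving net 3300–3800 dpm 5-HETE (9–20 μg cell protein/assay). Enzyme is preincubated 5 min at 37 °C, pH 7.0, with compound (in 5% DMSO/Tris pH 8.5) in phosphate buffer with EDTA, gelatin, glutathione, CaCl2 and 0.012 mM indomethacin. Reaction is started with 0.042 mM final [14C]arachidonic acid and stopped by freezing after 2 min.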

[2] = test system: Mus musculus; assay: Percentage inhibition of the mouse arachidonic acid induced ear edema assay (AA) at a dose of 100 ug/ear; type: functional
Method in brief: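 Groups of 10 male CF1 mice (18–20 g). Compound in acetone is applied topically to both ears just before 1 mg arachidonic acid in acetone is applied to one ear; the other ear serves as control. Mice are killed 60 min later and 6-mm ear punches weighed; swelling is the weight difference. %Inhibition = [(C−T)/C]×100, with Student's t test.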

[3] = biological target: T2, Cyclooxygenase (Bos taurus, UniProt O62664+O62698); assay: In vitro inhibition of Prostaglandin G/H synthase in BSV cell line.; type: cell-based
T2 sequence (O62664 whole entry): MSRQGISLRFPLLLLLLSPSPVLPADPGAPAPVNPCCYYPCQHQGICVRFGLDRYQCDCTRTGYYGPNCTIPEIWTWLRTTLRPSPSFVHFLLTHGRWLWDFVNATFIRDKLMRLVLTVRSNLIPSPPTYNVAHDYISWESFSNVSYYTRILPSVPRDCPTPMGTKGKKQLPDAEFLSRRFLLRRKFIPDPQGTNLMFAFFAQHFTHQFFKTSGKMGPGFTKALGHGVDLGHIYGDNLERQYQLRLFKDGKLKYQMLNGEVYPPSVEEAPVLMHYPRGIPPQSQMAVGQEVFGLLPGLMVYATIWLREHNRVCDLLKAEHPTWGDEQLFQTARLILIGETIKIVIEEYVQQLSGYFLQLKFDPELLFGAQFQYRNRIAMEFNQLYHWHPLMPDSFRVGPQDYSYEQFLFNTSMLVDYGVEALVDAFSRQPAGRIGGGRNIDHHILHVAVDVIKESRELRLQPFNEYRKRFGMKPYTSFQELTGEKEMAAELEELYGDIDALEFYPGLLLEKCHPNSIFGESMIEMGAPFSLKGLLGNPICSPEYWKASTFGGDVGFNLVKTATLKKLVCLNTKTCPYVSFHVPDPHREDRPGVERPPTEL
T2 sequence (O62698 whole entry): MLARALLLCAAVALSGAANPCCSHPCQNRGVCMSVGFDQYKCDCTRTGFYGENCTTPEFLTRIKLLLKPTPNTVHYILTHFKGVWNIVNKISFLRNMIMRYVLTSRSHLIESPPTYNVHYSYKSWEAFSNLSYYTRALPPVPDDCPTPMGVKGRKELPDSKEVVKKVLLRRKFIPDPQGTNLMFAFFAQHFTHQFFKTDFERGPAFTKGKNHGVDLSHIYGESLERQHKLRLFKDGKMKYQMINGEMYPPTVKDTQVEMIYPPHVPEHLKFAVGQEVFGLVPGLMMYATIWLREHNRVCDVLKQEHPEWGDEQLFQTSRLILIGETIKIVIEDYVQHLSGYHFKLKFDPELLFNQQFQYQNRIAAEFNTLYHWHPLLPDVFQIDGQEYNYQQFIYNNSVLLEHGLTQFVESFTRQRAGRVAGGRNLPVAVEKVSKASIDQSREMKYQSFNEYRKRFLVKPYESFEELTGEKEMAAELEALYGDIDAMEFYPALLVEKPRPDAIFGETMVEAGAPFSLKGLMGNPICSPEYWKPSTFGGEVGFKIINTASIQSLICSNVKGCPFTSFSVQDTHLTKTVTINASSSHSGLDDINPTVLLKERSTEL

Row | Compound | IC50 [1] [nM] | IC50 [3] [nM] | Inhibition [2] [%]
1 | Cc1ccc(C)c2c(O)c(Cc3ccccc3)ccc12 | 120 | – | 52
2 | Oc1c(Cc2ccccc2)cc(-c2ccccc2)c2ccccc12 | 56 | – | 26
3 | CC(C)(C)c1ccc2ccccc2c1O | 180 | 37000 | 67
4 | Cc1cc(Cc2ccccc2)c(O)c2ccccc12 | 20 | – | 62
5 | CC(Cc1ccc(O)c(O)c1)C(C)Cc1ccc(O)c(O)c1 (centres undefined) [NORDIHYDROGUAIARETIC ACID] | – | 14000 | 25
6 | CC(c1ccccc1)c1ccc2ccccc2c1O (centres undefined) | 70 | 8700 | 45
7 | Oc1c(/C=C\c2ccccc2)ccc2ccccc12 | 160 | 13000 | 65
8 | Oc1cccc2ccccc12 [1-NAPHTHOL] | 3600 | 2000 | 59
9 | OC(c1ccccc1)c1ccc2ccccc2c1 (centres undefined) | 40000 | – | 16
10 | Cc1ccc2ccccc2c1O | 130 | 3000 | 73
11 | COc1cc(Cc2ccccc2)c(O)c2ccccc12 | 31 | – | 69
12 | O=[N+]([O-])c1cc(Cc2ccccc2)c(O)c2ccccc12 | 48000 | – | 28
13 | Oc1c(Cc2ccccc2)cc(Br)c2ccccc12 | 77 | – | 33
14 | Oc1c(Cc2ccccc2)cccc1Cc1ccccc1 | 8800 | 52000 | 21
15 | CS(=O)(=O)c1cc(Cc2ccccc2)c(O)c2ccccc12 | 40000 | – | 15
16 | CCOC(=O)c1cc(Cc2ccccc2)c(O)c2ccccc12 | 160 | – | 16
17 | O=C(c1ccccc1)c1cc(Cc2ccccc2)c(O)c2ccccc12 | 54 | – | 41

Row | Compound | IC50 [1] [nM] | IC50 [3] [nM] | Inhibition [2] [%]
18 | Oc1cc(Cc2ccccc2)cc2ccccc12 | 690 | 2700 | 28
19 | CC(=O)c1cc(Cc2ccccc2)c(O)c2ccccc12 | 510 | – | 16
20 | O=C(O)c1cc(Cc2ccccc2)c(O)c2ccccc12 | 5800 | – | 3
21 | NS(=O)(=O)c1cc(Cc2ccccc2)c(O)c2ccccc12 | 9400 | – | 3
22 | Cn1ccnc1Cc1ccc2ccccc2c1O | 3500 | – | 9
23 | Oc1cc2ccccc2cc1Cc1ccccc1 | 7200 | 35000 | 33
24 | CCOC(=O)/C=C/c1ccc2ccccc2c1O | 45 | 11000 | 0
25 | O=C(O)CCCCc1ccc2ccccc2c1O | 4200 | 720000 | 9
26 | CCOC(=O)CCc1ccc2ccccc2c1O | 58 | 13000 | 69
27 | Oc1c(Cc2cccc(Oc3ccccc3)c2)ccc2ccccc12 | 83 | – | 60
28 | Cl.Nc1c(Cc2ccccc2)ccc2ccccc12 | 9100 | 18000 | 35
29 | Oc1c(CCc2ccccc2)ccc2ccccc12 | 140 | – | 69
30 | Oc1ccc(Cc2ccccc2)c2ccccc12 | 820 | 5900 | 42
31 | Cc1cc(C)c2ccc(Cc3ccccc3)c(O)c2c1 | 62 | – | 44
32 | CC(=O)Oc1c(Cc2ccccc2)ccc2ccccc12 | – | 240000 | 63
33 | COc1cc2ccc(Cc3ccccc3)c(O)c2cc1OC | 1700 | – | 33

Further lines, with some results ahead:

Row | IC50 [1] [nM] | IC50 [3] [nM] | Compound | Inhibition [2] [%]
34 | 140 | – | Cn1cccc1Cc1ccc2ccccc2c1O | 72
35 | 68 | – | Oc1c(Cc2ccc(Br)cc2)ccc2ccccc12 | 50
36 | 3500 | – | COc1ccc2ccc(Cc3ccccc3)c(O)c2c1 | 52
37 | 570 | – | CCOc1ccccc1Cc1ccc2ccccc2c1O | 51
38 | 230 | – | Oc1c(Cc2cccnc2)ccc2ccccc12 | 46
39 | 60 | – | Oc1c(Cc2cccs2)ccc2ccccc12 | 84
40 | 1900 | – | COc1ccc2c(O)c(Cc3ccccc3)ccc2c1 | 76
41 | 180 | – | Oc1c(Cc2ccc(Cl)c(Cl)c2)ccc2ccccc12 | 58
42 | 390 | – | Oc1c(Cc2ccccn2)ccc2ccccc12 | 56
43 | 88 | – | Oc1c(Cc2cccc(Br)c2)ccc2ccccc12 | 55
44 | 52 | – | Oc1c(Cc2cccc(Cl)c2)ccc2ccccc12 | 67
45 | 120 | – | Cc1ccccc1Cc1ccc2ccccc2c1O | 66
46 | 72 | – | Oc1c(Cc2ccc(OCc3ccccc3)cc2)ccc2ccccc12 | 12
47 | 110 | – | COc1cccc(Cc2ccc3ccccc3c2O)c1 | 72
48 | 270 | – | Oc1c(Cc2cccc(C(F)(F)F)c2)ccc2ccccc12 | 67
49 | 140 | – | CN(C)c1ccc(Cc2ccc3ccccc3c2O)cc1 | 67
50 | 37 | – | Oc1c(Cc2ccco2)ccc2ccccc12 | 84
51 | 48 | – | O=[N+]([O-])c1ccc(Cc2ccc3ccccc3c2O)cc1 | 58
52 | 40 | – | Oc1c(Cc2ccc3c(c2)OCO3)ccc2ccccc12 | 78
53 | 240 | – | CS(=O)(=O)c1ccc(Cc2ccc3ccccc3c2O)cc1 | 0
54 | 130 | – | Oc1c(Cc2ccc(F)cc2)ccc2ccccc12 | 76
55 | 39 | – | Oc1c(Cc2ccc(Cl)cc2)ccc2ccccc12 | 66
56 | 51 | – | COc1ccc(Cc2ccc3ccccc3c2O)cc1OC | 60
57 | 75 | – | COc1ccc(Cc2ccc3ccccc3c2O)cc1 | 85
58 | 100 | – | COc1cccc2c(O)c(Cc3ccccc3)ccc12 | 69
59 | 24 | – | Cc1ccc(Cc2ccc3ccccc3c2O)cc1 | 79
60 | 58 | – | Oc1c(Cc2ccc3ccccc3c2)ccc2ccccc12 | 52
61 | 140 | – | Oc1c(Cc2ccncc2)ccc2ccccc12 | 62
62 | 48 | – | CSc1ccc(Cc2ccc3ccccc3c2O)cc1 | 76
63 | 62 | – | CCOc1ccc(Cc2ccc3ccccc3c2O)cc1 | 68
